Rows were chosen to be rich in hits. Some 3.3% of all compounds tested hit in one or more screens of this group.
HGIII-sPLA2 inh: Inhibits HGIII-sPLA2 liposome hydrolysis, primary screen; QFRET BODIPY PC-A2 liposome hydrolysis, fluorescence; 370,000 compounds, 0.56% hits; inhibition, % at 12.2 µM;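 active = inhibition above mean plus 3 SD of compounds lying within the high and low control bounds, cut at about 19% in these data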;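 note: 0% = median of test compound wells and 100% = no enzyme DMSO wells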
Arr AP2 block: blocks beta-arrestin peptide binding to AP2 adaptin | FITC-arrestin peptide / GST-AP2 beads, flow cytometry; AP2 beta2 appendage carries R879A mutation | inhibition, % at 10 µM | 340,000 compounds, 0.31% hits;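 active = inhibition above a set limit, near 3 SD of compounds lacking own fluorescence, cut at about 54% in these data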;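 note: plate controls were DMSO wells for no effect and 5 µM unlabelled arrestin peptide for full effect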
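System: GST-AP2 R879A glutathione beads; medium: PBS, Tween 20 0.05%, BSA 0.1%; reagent: fluorescein-tagged arrestin peptide at 50 nM final; schedule: pre-incubation 12 min, peptide binding 1 h, room temperature; detection: flow cytometry, FL1 (488/535 nm); read-out: inhibition as reduced fluorescein signal on beads, percent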
M18AAP inhibitor: PfM18AAP enzyme inhibition | inhibition, % at 7.35 µM | AID 1822 | recombinant PfM18AAP, H-Glu-NHMec fluorogenic cleavage | 290,000 compounds, 1.2% hits;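 active = inhibition above the campaign mean inhibition over all tested compounds plus 3 SD, cut at about 28% in these data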;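 note: 0% = plate median of test compound wells and 100% = 2 mM ZnCl2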
Lipid droplet: modulators of hepatic lipid droplet formation. AML12 mouse hepatocytes, oleate lipid droplets, BODIPY imaging. inhibition, % at 6.5 µM. 240,000 compounds, 0.4% hits. AID 1656;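 active = lipid droplet intensity inhibited by at least 50%, with more than 500 cells counted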
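Material – AML12 mouse liver cells · Also added – oleate loading, 100 µM · Compound dosing – 6.5 µM single-point dosing · Times – overnight treatment with compound plus oleate · Measured by – fluorescence imaging, 20x objective, two fields per well · Read-out – percent inhibition of filter-corrected integrated lipid droplet intensity per well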
HTR2A ag: mouse HTR2A agonism via beta-arrestin recruitment | 360,000 compounds, 0.66% hits | CHO-K1 mHTR2A beta-arrestin complementation, luminescence; percent of 30 µM serotonin response | activation, % at 7.6 µM;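 active = activation above a run cutoff, the mean activation of all tested compounds plus 3 SD, cut at about 14% in these data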;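 note: 0% = plate median of compound wells and 100% = 30 µM serotonin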
Target sequence (P35363 whole entry, looked up): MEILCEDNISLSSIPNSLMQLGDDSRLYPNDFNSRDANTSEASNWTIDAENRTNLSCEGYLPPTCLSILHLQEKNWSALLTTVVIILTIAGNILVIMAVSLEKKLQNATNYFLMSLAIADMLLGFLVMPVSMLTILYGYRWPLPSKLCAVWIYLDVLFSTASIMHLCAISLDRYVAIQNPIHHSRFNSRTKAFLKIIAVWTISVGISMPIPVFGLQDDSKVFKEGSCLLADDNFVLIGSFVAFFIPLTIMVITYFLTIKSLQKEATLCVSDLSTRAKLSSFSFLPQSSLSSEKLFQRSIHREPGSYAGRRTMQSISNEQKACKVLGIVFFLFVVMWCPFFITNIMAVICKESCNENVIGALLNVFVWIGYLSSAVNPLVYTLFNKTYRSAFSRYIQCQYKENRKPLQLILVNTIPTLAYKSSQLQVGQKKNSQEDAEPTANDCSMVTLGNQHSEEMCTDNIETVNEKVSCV
CendR NRP1 mod: alters CendR peptide binding to human NRP-1. O14786. FAM-RPARPAR peptide binding to NRP-1, fluorescence polarization. inhibition, % at 25 µM. 360,000 compounds, 0.85% hits. AID 602438;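 active = inhibition or corrected inhibition above about 18%, plus a signal ratio from 0.5 to 1.5, limit read from the data, passing the limit was not always enough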
The depositor's hits bear a star; . = not tested or not shown.

SMILES | HGIII-sPLA2 inh | Arr AP2 block | M18AAP inhibitor | Lipid droplet | HTR2A ag | CendR NRP1 mod
O=C1NC(=O)C(=C2CCOC2=O)N1 | 1 | . | . | . | -2 | -4
CN(C)c1ccc(C=C2C=Cc3ccccc32)cc1 | -3 | 3 | . | . | 1 | -12
CC(C)c1ccc(OCC(=O)NCc2ccccc2)cc1 | 1 | 23 | 5 | 1 | -7 | 52*
CC(C)(C)N(NC(=O)Nc1ccccc1)C(=O)c1ccccc1Cl | -4 | 9 | 1 | . | 8 | 25*
C=CCN1[C@@H](C)[C@H](c2ccccc2)Oc2cccc(NCCc3ccccc3)c2S1(=O)=O | 12 | . | . | . | . | .
CCn1c2ccccc2c2cc([N+](=O)[O-])ccc21 | -1 | -4 | 3 | 2 | 0 | 29*
CCCC(C(=O)O)n1c(O)c(C=C2N=c3ccccc3=N2)sc1=S (stereo not drawn) | -4 | 5 | 30* | 10 | 5 | 12
COc1ccc(-c2ccc3c(c2)S(=O)(=O)c2cccc(C(=O)NC[C@@H]4CCCO4)c2C3=O)cc1OC | -3 | 3 | . | . | 15* | -46
CC(C)CC1NC(=O)c2cc3ccccc3cc2-n2c1nc1ccc(Cl)cc1c2=O (stereo not drawn) | 10 | . | . | . | -8 | -6
Cc1cc(NS(=O)(=O)c2ccc(NC(=O)CCCC(=O)O)cc2)nc(C)n1 | 0 | -2 | -3 | 14 | 3 | 45*
C=CCSc1nc(N2CCOCC2)c2c(c1C#N)CC(C)(C)N(C)C2 | -8 | -17 | -1 | -8 | -4 | 1
CCOc1ccc(CCNC(=O)C2CCCN(S(=O)(=O)N3CCCCC3)C2)cc1OCC (stereo not drawn) | 0 | . | . | . | -2 | 6
Oc1ccc(-c2nc3ncccn3c2Nc2ccc3c(c2)OCO3)cc1 | 0 | 11 | 17 | -8 | 0 | 24*
COC(=O)c1cc(N=CC2=C(O)CC(C)(C)CC2=O)cc(C(=O)OC)c1 | 2 | -1 | 30* | 14 | -1 | -8
N=C1/C(=C/c2coc3ccccc3c2=O)C(=O)N=C2SC(c3ccco3)=NN12 | . | 4 | 29* | -12 | -8 | 135
Cc1nn(Cc2ccccc2)c(Cl)c1C(=O)OCc1nnc(-c2ccc(Cl)cc2)o1 | -8 | 5 | -5 | . | 1 | 38*
COc1cc(CNC(=O)c2cc(-c3cc(F)ccc3OCC3CCCO3)n[nH]2)cc(OC)c1 (stereo not drawn) | -3 | . | . | . | -4 | 11
CN(N=Cc1ccccc1O)C(=O)c1ccccc1N | 4 | . | . | . | . | .
O=S1(=O)c2ccc(N3CCSCC3)cc2Oc2ccccc2CN1Cc1cn(Cc2cccc(C(F)(F)F)c2)nn1 | -4 | . | . | . | . | .
Cn1c(-c2ccc(F)c(F)c2)cc2onc(-c3ccccc3)c2c1=O | 6 | 4 | . | . | 4 | 18
COc1cccc(-c2cc(C(=O)NC3CCCCC3)no2)c1 | -2 | 3 | -4 | 3 | -7 | 11
Cn1c(SCc2nc3ccccc3s2)nnc1-c1cccs1 | -2 | 7 | 11 | . | -2 | 44*
COc1ccc(C(C#N)=C2C=CC(=NO)C=C2)cc1 | -19 | -16 | 29* | 11 | 9 | 9
C[C@H]1[C@@H](c2ccccc2)Oc2ccc(Cl)cc2S(=O)(=O)N1Cc1cccc(F)c1 | 8 | . | . | . | . | .
CC(=O)N1c2ccccc2C(C)=NCC1C(=O)NC1CCCCC1 (stereo not drawn) | -2 | . | . | . | . | .
Cc1cc(C(=O)N2CCCC(N3CCN(c4cccc(Cl)c4)CC3)C2)nn1C (stereo not drawn) | -2 | -2 | 8 | -1 | -7 | 30*
O=C(Cn1cnc2c(NC(=O)OCc3ccccc3)ncnc21)NCCN1CCOCC1 | -5 | 4 | . | . | -2 | 29*
Nc1nc2ccc(Cl)cc2cc1C(=O)NCCc1c[nH]c2ccccc12 | . | . | . | . | 2 | -8
Cc1ccc(COn2c(-c3ccc(Cl)cc3Cl)nc3ncccc32)cc1 | -4 | 11 | -5 | -24 | 3 | 33*
CCOc1ccc(S(=O)(=O)N2CCC(C(=O)OC(C)C(=O)NC3CCCCC3C)CC2)cc1 (stereo not drawn) | 5 | 9 | . | . | 8 | -6

Assay outcomes deposited in PubChem BioAssay by several laboratories.
